ChEMBL document CHEMBL4513216, “Probing the Open Global Health Chemical Diversity Library for Multistage-Active Starting Points for Next-Generation Antimalarials” (ACS Infect Dis, 2020)

Assay: Toxicity liver stage against HepG2, at 10uM
Format: cell-based
Set-up: test concentration 10 uM, cell line HepG2-A16-CD81EGFP
Settings: human, HepG2-A16-CD81EGFP cells; read-out: INHIBITION
Outline: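 Uninfected HepG2-A16-CD81EGFP cells, 3 × 10^3 per well, 1536-well, plated on prespotted compound at 10 μM final, parasite-free screening media added to match infected plates; puromycin 10 μM positive, DMSO 0.5% negative; run in parallel with 48 h PbLuc assay at 37 °C, 5% CO2; viability by CellTiter-Glo luminescence, normalized to controls.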

Compound	cytotoxicity at 10 µM [%]
CC(C)CNC1(Cc2cc(-c3ccccc3)on2)COC1	1.74
CCOC(=O)Cn1c(=O)c(OCC)nc2cnccc21	4.25
CCCN1CCc2nc(SCc3ccccc3F)[nH]c(=O)c2C1	-2.62
CN1CCN(c2cc(NC(=O)c3cnccn3)ncn2)CC1	-1.23
CCc1c(C)nc2n(c1=O)CC(C(=O)Nc1ccccc1C)CS2 (stereo unspecified)	-1.38
COC(=O)c1sccc1S(=O)(=O)NCCC(O)c1ccoc1 (stereo unspecified)	-2.64
COc1cc(N2C[C@H]3CN(CC(=O)N(C)C)C(=O)[C@H]3C2)ncn1	96.6
CN(C)C[C@H]1C[C@@H]2CN(C(=O)c3ccco3)C[C@@H]2O1	-5.77
COc1cc(N2CC3(CCN(S(=O)(=O)C4CC4)C3)C2)ncn1	7.34
Cc1ccc(N2CCCc3sc(C(=O)NCc4ccncc4)nc32)nn1	14.6
O=C(C[C@@H]1COC[C@H]2CN(C3CCOCC3)C[C@@H]12)Nc1cnccn1	12
Cc1nn(CCNc2ncnc3c2NC(=O)CN3)c(C)c1Cl	10.5
Cc1nn(C)c(C)c1CN(C)C(=O)c1cc(C(F)(F)F)n(C)n1	-0.65
CCn1nc(C)c2nnn(CC(=O)Nc3cccc(C)c3)c(=O)c21	10.1
CCC(=O)N1CCC(c2nc(N3CCCCC3)ncc2S(C)(=O)=O)CC1	4.03
Cc1cc(C)nc(N2CC[C@H](Oc3ccccc3F)[C@@H](O)CC2)n1	3.72
Cc1nc[nH]c1CN(Cc1ccc(F)cc1)C1CC(C)(C)NC(C)(C)C1	0.92
CC(=O)NCC(=O)NCC1(O)CCN(c2cnccn2)C1 (stereo unspecified)	7.89
CN(C)C(=O)CN1CCCC(Cc2ccc(N3CCCC3)nn2)C1 (stereo unspecified)	3.77
CN(C)Cc1ccnc(C2CN(CCCc3ccccc3)CCO2)n1 (stereo unspecified)	-6.36
NC(=O)C1CN(C(=O)Cc2cccnc2)CCN(C2CCOCC2)C1 (stereo unspecified)	-9.58
CNC(=O)C1CN(C(=O)COc2ccccc2)Cc2cn(C)nc21 (stereo unspecified)	-10.4
Cc1nc(NC2CCCC2)cc(C2CCN2C(=O)c2cccnc2)n1 (stereo unspecified)	0.848

Compound	cytotoxicity at 10 µM [%]
O=C(CN1CCOCC1)Nc1cc(C(F)(F)F)ccc1-n1cccc1	8.32
CCC(=O)N1CCC(NCc2cc(C(F)(F)F)ccc2Cl)C1 (stereo unspecified)	-4.04
O=C(O)CCNC(=O)C1(c2cccc(Br)c2)CCOCC1	6.92
OCCN1CCN(Cc2cc(Cl)cc3cccnc23)CC1	-8.12
O=C1C(Sc2cnn[nH]2)CCCN1c1ccccc1F (stereo unspecified)	24.9
O=C(CSCc1ccccn1)NCC1CC1	-3.42
CCN(Cc1cc(Br)ccc1F)C(=O)C(C)NC(N)=O (stereo unspecified)	11.6
CC(CNC(=O)CCc1ccco1)N1CCc2sccc2C1 (stereo unspecified)	4.35
NS(=O)(=O)c1cnn(CC(=O)Nc2c(Cl)cccc2Cl)c1	-7.2
O=C(C1CCOC1)N1CCN(CC2CC2)c2ccccc21 (stereo unspecified)	8.93
CCn1ccnc1CN1CCN(c2nccc(OC)n2)CC1C (stereo unspecified)	-17.9
CC(C)NC(=O)NC(=O)C(C)N1CCN(C2CCN(C(C)C)CC2)CC1 (stereo unspecified)	-15.5
CCc1nnc(NC(=O)N(CCOC)Cc2ccc(C)o2)s1	-18.8
COC(=O)C(NC(=O)c1ccc(C)cc1C)c1cccnc1 (stereo unspecified)	-41.9
CC1COC2(CCN(C(=O)c3ncoc3C(C)C)CC2)O1 (stereo unspecified)	1.15
CCOCCCC(=O)NCc1ccc(N2CCCCC2)cc1	-4.06
COc1ccc2oc(C(C)NC(=O)NCC(C)(C)C(N)=O)c(C)c2c1 (stereo unspecified)	-9.51
CCS(=O)(=O)N1CCCC(c2nc3ccccc3n2C(C)C)C1 (stereo unspecified)	-6.11
COc1cccc(CNc2cc(CO)ccc2Cl)c1	-13.3
c1ccc2nc(N3CCCC3c3nnc4n3CCCCC4)cnc2c1 (stereo unspecified)	-1.63
CCc1noc(CCCC(=O)N2CCCC(c3ccn[nH]3)C2)n1 (stereo unspecified)	-0.799
Cc1noc(C2CCCN(CC(=O)N3CCc4ccccc4C3)C2)n1 (stereo unspecified)	-19.3
COc1ccc(S(=O)(=O)NC2(CC(N)=O)CCC2)cc1	11.7

Compound	cytotoxicity at 10 µM [%]
CCOc1cc(CNC(=O)C(C#N)c2nc(C)cs2)ccc1OC(F)F (stereo unspecified)	8.61
CC(C)(C)c1ccc(S(=O)(=O)CCN2CCNC(=O)CC2)cc1	-5.41
O=S(=O)(Cc1c(F)cccc1F)NCCOc1cccnc1	-39.7
COc1ccc(C(C)N2CCC(OC)CC2)cc1Cl (stereo unspecified)	-53.2
CC(CO)(NC(=O)Nc1nnc(C2CC2)s1)C1CCCCC1 (stereo unspecified)	20
CC1CCCN(c2ccccc2OCC(=O)NC2CC2)C1 (stereo unspecified)	10.1
CCN(Cc1noc(CC(C)C)n1)Cc1ccccc1C	-50.8
Cc1nn(C)c(Cl)c1C1CCCN1c1ncnc2sccc12 (stereo unspecified)	20.8
CCC1=NC2(CCC(C(=O)Nc3ccc(F)cc3)CC2)C(=O)N1C (stereo unspecified)	2.26
Fc1ccccc1CN1C[C@@H]2OCCN(c3ncccn3)[C@@H]2C1	-74
O=C(Cc1ccsc1)N1CCc2ncc(Cn3cccn3)n2CC1	-81.5
COCCO[C@H]1CCN(C(=O)c2cnoc2C)[C@H]1Cc1cnn(C)c1	-69.6
CNC(=O)[C@@]12CCO[C@@H]1CCN(S(=O)(=O)c1ccccc1)C2	-74.8
CC(=O)N1C[C@H](NC(=O)c2cscn2)[C@@H]2OCCC[C@@H]21	2.88
CN(C)c1nccc(-c2c[nH][nH]c2=O)n1	-1.25
CNCC[C@H]1CC(C)(C)Oc2ccc(OC)cc21	0.942
Cc1ncc(-c2ccnc(SCCN)n2)c(-c2ccco2)n1	-14.8
Cc1cccc(C)c1OCC(C)Nc1nc(N)nc2c1CCNC2 (stereo unspecified)	5.75
CNC(=O)c1cc2c(s1)CCN(C(=O)CCC1CCCN(C)C1)C2 (stereo unspecified)	-29.3
CCOc1cccc(C2CC(=O)NCc3nc(N)sc32)c1 (stereo unspecified)	-9.23
Cc1ccc(CN(C)C(=O)c2cc(Cn3ccnc3C(C)C)[nH]n2)o1	0.073
Cc1csc(CN2C[C@H](NC(=O)C3CCOCC3)[C@@H](C(C)C)C2)n1	6.99
CCn1ccnc1CN(C)C(C(=O)O)c1ccc(C(C)(C)C#N)cc1 (stereo unspecified)	-9.1

Compound	cytotoxicity at 10 µM [%]
CCOCCNC(=O)C1CCC(=O)N(CCc2ccc(Cl)cc2)C1 (stereo unspecified)	8.61
CN(Cc1nc2ccccc2c(=O)[nH]1)C[C@@H]1CCCN2CCCC[C@H]12	-6.01
NC1(C(=O)NCC2CCCN(Cc3ccccc3F)C2)CCCC1 (stereo unspecified)	-43.2
CCCn1cnc(NC(=O)NCC2CCS(=O)(=O)C2)n1 (stereo unspecified)	10.3
COc1cccc2c1OCC(CNc1ccc(C)nn1)C2 (stereo unspecified)	8.62
CN(C)c1nc(NCCc2ccnn2C)ncc1F	-9.83
Cc1cc(C)c2c(NCCC3(O)CCCC3)ncnc2n1	-4.44
CC(C)c1cc(N[C@@H](CO)C(N)=O)n2nccc2n1	-1.28
CCc1ccccc1OCCN(C)C(=O)CCN1CCCO1	-43
Cc1cccc(C(C(=O)N(C)CCc2cn[nH]c2)N(C)C)c1 (stereo unspecified)	-8.06
O=C1NCC2(CCCN(C(=O)c3ccc4c(c3)OCCO4)CC2)O1 (stereo unspecified)	-9.35
Clc1ccccc1Cc1noc(CN2CCCC(CN3CCCC3)C2)n1 (stereo unspecified)	-3.15
CCOC(=O)CC1CCCCN1C(=O)CCc1cc(Cl)no1 (stereo unspecified)	6.95
COc1ccccc1OC1(C(=O)O)CCN(c2cnccn2)CC1	-27.5
CCn1nc(C)cc1C(=O)NCc1cccnc1N(C)C	-5.54
Cc1cc(C)c2c(N(C)CC3CCN(CC(C)C)C3)ncnc2n1 (stereo unspecified)	1.61
Cc1cccnc1CC(C)NC1Cc2ccccc2C1 (stereo unspecified)	4.69
N[C@@H](Cc1c[nH]cn1)C(=O)N1CCC(Oc2ccc(F)cc2)CC1	0.828
Cn1cc(N)c(-c2nnc3n2CCCC3)n1	-6.83
CCC(=O)N1CCCC1c1nccnc1Nc1ncccn1 (stereo unspecified)	3.58
Cc1csc(N2CCN(CC(=O)Nc3c(C)n[nH]c3C)CC2C)n1 (stereo unspecified)	-14.4
NC(=O)c1cc(C2CCCN(CCCOc3ccccc3)C2)n[nH]1 (stereo unspecified)	-12.1
O=C1C(NCc2nnc3n2CCCC3)CCN1CC(F)(F)F (stereo unspecified)	-13.8

Compound	cytotoxicity at 10 µM [%]
COc1ccccc1CN(Cc1cccnc1)CC1CCCO1 (stereo unspecified)	1.03
Cc1c(Br)cccc1C(=O)NCC1CCCNC1 (stereo unspecified)	19.8
c1ccc(NCc2cn3c(n2)CNCC3)nc1	9.28
Cn1cc(C2COC3(CCN(C(=O)c4ccccn4)CC3)C2)cn1 (stereo unspecified)	-87.1
O=C(CC1CC1)N1CCc2ncc(CN3CCOCC3)n2CC1	-80.6
CCc1ccc(CN2C[C@H](OC)[C@H]3COC[C@H]32)o1	5.22
O=C(c1cocn1)N1C[C@H]2CCC[C@@]2(COc2ccccn2)C1	-0.798
CCN1CCCC12CCN(Cc1cccnc1OC)CC2	13.4
Cc1nc(CN2C[C@@H]3CN(C(=O)C4CC4)C[C@@H]3C2=O)cs1	4.19
COc1cccc(CNC(Cc2cccs2)c2nc(C)c(C)s2)c1OC (stereo unspecified)	-12.9
c1csc(CN2CCc3c(CNc4nncs4)cncc3C2)c1	-70.1
CCCC(=O)N1CCN(CCN(C)C)c2nc(C)ccc2C1	-73.9
Cc1nc(CN2CCO[C@@H]3CN(Cc4ccccn4)CC[C@@H]3C2)cs1	7.02
O=C(NC1CC1)[C@H]1C[C@H]2OCC[C@H]2N(Cc2cccnc2)C1	0.698
O=C1COC2(CCN(c3cccc(F)c3)CC2)CN1Cc1ccccn1	-2.94
Cn1cccc1C(=O)N1C[C@@H](OCc2ccncc2)[C@@H]2OCCC[C@@H]21	2.32
COc1ccc(CN2CCCn3cnc(COCC4CC4)c3C2)cc1	11
N#Cc1cccc(N2CCCC3(C2)CN(c2ncccn2)CCO3)n1 (stereo unspecified)	17.8
Cc1cccc(S(=O)(=O)N2C[C@@H]3C[C@H](C(=O)N(C)C)[C@H](C2)O3)c1	-5.18
